# Test results from ChEMBL document CHEMBL1641440, “Virtual screening based identification of novel small-molecule inhibitors targeted to the HIV-1 capsid” (Bioorg Med Chem, 2011).
# Active and inactive are the calls of the source. No cut-off for these calls is given here.
# Legend:
# [1] = tested on: Human immunodeficiency virus 1; assay: Antiviral activity against HIV1 3B infected in human MT2 cells assessed as inhibition of viral p24 antigen production after 4 days by ELISA; type: functional, organism-based; conditions: Human immunodeficiency virus 1, 3B, MT2, 96 h
# In short: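 MT-2 cells (1 × 10^4) infected with HIV-1 IIIB at 100 TCID50 (0.01 MOI) in RPMI 1640/10% FBS with graded inhibitor concentrations overnight; medium then replaced with fresh medium containing freshly prepared compound. On day 4 supernatant mixed 1:1 with 5% Triton X-100 and p24 measured by ELISA; IC50 = concentration giving 50% reduction in p24 production. Mean ± SD.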
# MT2 = assay: Cytotoxicity against human MT2 cells after 4 days by XTT assay; type: cell-based; conditions: mt2, 96 h
# In short: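 XTT assay run in parallel with the MT-2 antiviral assay, with medium in place of virus. Graded compound added to an equal volume of MT-2 cells (1 × 10^5 cells/mL), 37 °C for 4 days. Formazan read at 450 nm (reference 620 nm) 4 h after XTT addition; CC50 = concentration giving 50% cytotoxicity.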
# [2] = tested on: Human immunodeficiency virus 1; conditions: 3B, MT2, 1 ug/mL
# [3] = tested on: Human immunodeficiency virus 1; assay: Antiviral activity against protease-resistant HIV1 RF/L-323-12-3 infected in human MT2 cells assessed as inhibition of viral p24 antigen production after 4 days by ELISA; type: functional, organism-based; conditions: Human immunodeficiency virus 1, RF/L-323-12-3, MT2, 96 h
# In short: (§1)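 MT-2 cells (1 × 10^4) were infected at 100 TCID50 (0.01 MOI) in RPMI 1640 with 10% FBS, with or without graded inhibitor concentrations, overnight. Medium was then replaced with fresh inhibitor-containing medium. On day 4, supernatant was mixed 1:1 with 5% Triton X-100 and p24 was measured by ELISA. IC50 is the concentration giving 50% reduction in p24.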
# [4] = tested on: Human immunodeficiency virus 1; assay: Antiviral activity against HIV1 SF2 infected in human MT2 cells assessed as inhibition of viral p24 antigen production after 4 days by ELISA; type: functional, organism-based; conditions: Human immunodeficiency virus 1, SF2, MT2, 96 h; in short: as §1
# [5] = tested on: Human immunodeficiency virus 1; assay: Antiviral activity against HIV1 RF infected in human MT2 cells assessed as inhibition of viral p24 antigen production after 4 days by ELISA; type: functional, organism-based; conditions: Human immunodeficiency virus 1, RF, MT2, 96 h; in short: as §1
# [6] = tested on: Human immunodeficiency virus 1; assay: Antiviral activity against primary HIV1 isolate BCF02 infected in human PBMC assessed as inhibition of viral p24 antigen production after 7 days by ELISA; conditions: Human immunodeficiency virus 1, isolate BCF02, 168 h
# [7] = Selectivity index, ratio of CC50 for human MT2 cells to IC50 for HIV1 3B infected in human MT2 cells; type: functional
# In short: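 IC50: MT-2 cells infected with HIV-1 IIIB (100 TCID50, 0.01 MOI) overnight with graded compound, then medium refreshed with compound; day-4 p24 measured by ELISA. […] Ratio is CC50/IC50.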
# [8] = tested on: Human immunodeficiency virus 1; assay: Antiviral activity against primary HIV1 isolate 93BR020 infected in human PBMC assessed as inhibition of viral p24 antigen production after 7 days by ELISA; conditions: Human immunodeficiency virus 1, isolate 93BR020, 168 h
# [9] = tested on: Human immunodeficiency virus 1; assay: Antiviral activity against azidothymidine-resistant HIV1 SF2 infected in human MT2 cells assessed as inhibition of viral p24 antigen production after 4 days by ELISA; type: functional, organism-based; conditions: Human immunodeficiency virus 1, MT2, 96 h; in short: as §1
# [10] = tested on: Human immunodeficiency virus 1; assay: Antiviral activity against primary HIV1 isolate 94UG103 infected in human PBMC assessed as inhibition of viral p24 antigen production after 7 days by ELISA; conditions: Human immunodeficiency virus 1, isolate 94UG103, 168 h
# [11] = tested on: Human immunodeficiency virus 1; assay: Antiviral activity against primary HIV1 isolate 93IN101 infected in human PBMC assessed as inhibition of viral p24 antigen production after 7 days by ELISA; conditions: Human immunodeficiency virus 1, isolate 93IN101, 168 h
# [12] = target: Structural capsid protein (Human immunodeficiency virus 1) (UniProt Q76129); assay: Binding affinity to HIV1 capsid protein assessed as decrease in formation of mature-like particles after 30 mins by electron microscopy
# In short: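 Purified CA at 50 μM in Na2HPO4 buffer pH 8.0, without RNA, was incubated with inhibitor at 0.5 to 5 molar equivalents for 30 min at 4 °C. It was then dialysed overnight at 4 °C in the same buffer plus 100 mM NaCl. Samples were spotted on poly-L-lysine-treated grids, negatively stained with uranyl acetate and imaged by EM at 80 kV for tube-shaped particles.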
# [13] = tested on: Human immunodeficiency virus 1; assay: Antiviral activity against primary HIV1 isolate RU570 infected in human PBMC assessed as inhibition of viral p24 antigen production after 7 days by ELISA; conditions: Human immunodeficiency virus 1, isolate RU570, 168 h
# [14] = tested on: Human immunodeficiency virus 1; assay: Antiviral activity against HIV1 MN infected in human MT2 cells assessed as inhibition of viral p24 antigen production after 4 days by ELISA; type: functional, organism-based; conditions: Human immunodeficiency virus 1, MN, MT2, 96 h; in short: as §1
# [15] = tested on: Human immunodeficiency virus 1; assay: Antiviral activity against HIV1 BaL infected in human PBMC assessed as inhibition of viral p24 antigen production after 4 days by ELISA; type: functional, organism-based; conditions: Human immunodeficiency virus 1, BaL, 96 h
# [16] = tested on: Human immunodeficiency virus 1; assay: Antiviral activity against primary HIV1 isolate 92US657 infected in human PBMC assessed as inhibition of viral p24 antigen production after 7 days by ELISA; conditions: Human immunodeficiency virus 1, isolate 92US657, 168 h
# [17] = tested on: Human immunodeficiency virus 1; assay: Antiviral activity against HIV1 89.6 infected in human PBMC assessed as inhibition of viral p24 antigen production after 4 days by ELISA; type: functional, organism-based; conditions: Human immunodeficiency virus 1, 89.6, 96 h
# [18] = tested on: Human immunodeficiency virus 1; assay: Antiviral activity against HIV1 3B infected in human MT2 cells assessed as inhibition of viral p24 antigen production at 5 uM after 4 days by ELISA; type: functional, organism-based
# [19] = tested on: Human immunodeficiency virus 1; assay: Antiviral activity against primary HIV1 isolate 92UG024 infected in human PBMC assessed as inhibition of viral p24 antigen production after 7 days by ELISA; conditions: Human immunodeficiency virus 1, isolate 92UG024, 168 h
# Chain of Structural capsid protein (Human immunodeficiency virus 1) (Q76129 as listed by the source): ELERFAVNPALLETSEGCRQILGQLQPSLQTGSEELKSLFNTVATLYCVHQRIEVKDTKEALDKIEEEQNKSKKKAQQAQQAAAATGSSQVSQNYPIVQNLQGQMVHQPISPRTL
IC50 [1] [µM],Structure (SMILES),CC50 (MT2) [µM],also measured
> 16.8,Cc1ccc2cc(CN(Cc3ccco3)C(=O)c3ccccc3)c(=O)[nH]c2c1,–,–
7.25,Cc1cccc2cc(CN(Cc3ccco3)C(=O)c3ccccc3F)c(=O)[nH]c12,> 64,–
> 25.2,Cc1ccc2[nH]c(=O)c(CN(Cc3ccco3)C(=O)c3ccc(C#N)cc3)cc2c1,–,–
4.02,Cc1cccc2cc(CN(Cc3ccco3)C(=O)c3ccccc3)c(=O)[nH]c12,> 67.1,–
5,CCOc1ccc(C(=O)N(Cc2cccs2)Cc2cc3cc(C)ccc3[nH]c2=O)cc1,12.7,–
> 26.6,Cc1ccc2[nH]c(=O)c(CN(Cc3ccco3)C(=O)c3cnn(C)c3)cc2c1,–,–
3.09,Cc1ccc2[nH]c(=O)c(CN(Cc3ccccc3)C(=O)c3ccco3)cc2c1,> 67.1,–
> 27.5,Cc1ccc2[nH]c(=O)c(CN(Cc3ccco3)C(=O)C(F)(F)F)cc2c1,–,–
> 22.1,Cc1ccc2[nH]c(=O)c(CN(Cc3ccco3)C(=O)c3ccc(S(N)(=O)=O)cc3)cc2c1,–,–
12.3,CCc1ccc2[nH]c(=O)c(CN(Cc3ccco3)C(=O)c3cccs3)cc2c1,> 127,–
7.87,COc1ccc2[nH]c(=O)c(CN(Cc3ccco3)C(=O)c3ccc(C)cc3)cc2c1,> 31,–
4.7,Cc1ccc2[nH]c(=O)c(CN(Cc3ccco3)C(=O)c3ccc(F)c(F)c3)cc2c1,> 24.5,–
> 24.1,Cc1ccc2[nH]c(=O)c(CN(Cc3ccco3)C(=O)c3ccc(N(C)C)cc3)cc2c1,–,–
> 38.9,Cc1ccc2[nH]c(=O)c(CN(CC3CCCO3)C(=O)c3ccc(Cl)cc3)cc2c1 (stereo not given),–,–
> 16.2,Cc1ccc(C(=O)N(Cc2ccco2)Cc2cc3ccc(C)cc3[nH]c2=O)cc1,–,–
> 23.6,Cc1ccc2[nH]c(=O)c(CN(Cc3ccco3)C(=O)c3ccc(O)c(Cl)c3)cc2c1,–,–
11.7,Cc1ccc2[nH]c(=O)c(CN(Cc3cccs3)C(=O)C3CCCCC3)cc2c1,> 63.4,–
7.1,Cc1ccc2[nH]c(=O)c(CN(Cc3ccco3)C(=O)c3ccc(Cl)c(N4CCCCC4)c3)cc2c1,> 20.4,–
8.2,Cc1ccc2[nH]c(=O)c(CN(Cc3ccco3)C(=O)c3ccc(F)c(Cl)c3)cc2c1,> 23.5,–
30,Cc1cc(=O)n2c3ccccc3n(C[C@H](O)CN3CCOCC3)c2c1C#N,> 34.1,–
5.8,Cc1ccc2[nH]c(=O)c(CN(Cc3ccc4c(c3)OCO4)C(=O)c3ccccc3)cc2c1,> 117,–
12.4,Cc1ccc2cc(CN(Cc3ccco3)C(=O)c3cccc(F)c3)c(=O)[nH]c2c1,> 51.2,–
9.2,Cc1ccc2[nH]c(=O)c(CN(Cc3ccco3)C(=O)c3ccc(Cl)c(Cl)c3)cc2c1,70.7,–

IC50 [1] [µM],Structure (SMILES),CC50 (MT2) [µM],also measured
11.8,Cc1ccc2[nH]c(=O)c(CN(Cc3cccs3)C(=O)c3cccs3)cc2c1,> 64,–
9.27,Cc1ccc2[nH]c(=O)c(CN(Cc3ccc(Cl)cc3)C(=O)c3cn4cccc(C)c4n3)cc2c1,44.5,–
–,c1cc(CN2CCCNCCNCCCNCC2)ccc1CN1CCCNCCNCCCNCC1,–,inhibition [2]: Active
> 24.5,Cc1ccc2[nH]c(=O)c(CN(Cc3ccco3)C(=O)CN3CCN(C)CC3)cc2c1,–,–
> 23.6,Cc1ccc2[nH]c(=O)c(CN(Cc3ccco3)C(=O)c3ccc(Cl)c(O)c3)cc2c1,–,–
9.28,Cc1ccc2[nH]c(=O)c(CN(Cc3ccco3)C(=O)c3ccccc3)cc2c1,> 67.1,–
2.16,Cc1ccc2[nH]c(=O)c(CN(Cc3ccco3)C(=O)c3ccc(Br)cc3)cc2c1,> 55.4,–
> 21.9,Cc1ccc2[nH]c(=O)c(CN(Cc3ccco3)C(=O)c3cc(Cl)c(O)c(Cl)c3)cc2c1,–,–
> 12.9,Cc1ccc2[nH]c(=O)c(CN(Cc3cccs3)C(=O)c3ccccc3)cc2c1,–,–
> 13,COc1ccc2[nH]c(=O)c(CN(Cc3ccco3)C(=O)c3ccc(Br)cc3)cc2c1,–,–
4.23,Cc1ccccc1C(=O)N(Cc1ccco1)Cc1cc2cccc(C)c2[nH]c1=O,> 64.7,–
> 16.7,Cc1ccc2[nH]c(=O)c(CN(Cc3ccco3)C(=O)c3cccnc3)cc2c1,–,–
7.9,COc1ccc2[nH]c(=O)c(CN(Cc3cccs3)C(=O)c3cccc(C)c3)cc2c1,25,–
> 16.5,Cc1cccc2cc(CN(Cc3ccco3)C(=O)c3cccs3)c(O)nc12,> 66.1,–
> 13.9,CCc1ccc2[nH]c(=O)c(CN(Cc3ccco3)C(=O)c3ccccc3)cc2c1,–,–
2.67,Cc1ccc(C(=O)N(Cc2ccco2)Cc2cc3cccc(C)c3[nH]c2=O)cc1,9.2,–
6.1,COc1ccc2[nH]c(=O)c(CN(Cc3cccs3)C(=O)C3CCCCC3)cc2c1,> 48,–
6.4,Cc1ccc(CN(Cc2cc3cc(C)ccc3[nH]c2=O)C(=O)c2ccco2)cc1,> 19.8,–
3.59,Cc1cccc2cc(CN(Cc3ccccc3)C(=O)c3cccc(Cl)c3)c(=O)[nH]c12,> 60,–
> 15,COc1ccc(C(=O)N(Cc2ccco2)Cc2cc3ccc(C)cc3[nH]c2=O)cc1,–,–
> 14.6,Cc1ccc2cc(CN(Cc3ccco3)C(=O)c3ccc(C(C)(C)C)cc3)c(=O)[nH]c2c1,–,–
> 25.6,Cc1ccc2[nH]c(=O)c(CN(Cc3ccco3)C(=O)c3ccc(F)cc3)cc2c1,–,–
> 24.8,COc1ccc(C(=O)N(Cc2ccco2)Cc2cc3cc(C)ccc3[nH]c2=O)cn1,–,–

Structure (SMILES),IC50 [1] [µM],CC50 (MT2) [µM],also measured
COc1ccc2nc(O)c(CN(Cc3ccco3)C(=O)c3ccccc3)cc2c1,> 25.7,–,–
Cc1ccc2[nH]c(=O)c(CN(Cc3ccco3)C(=O)c3ccc(Cl)cc3)cc2c1,1.06,–,IC50 [3]: 1.18 µM; IC50 [4]: 2.43 µM; IC50 [5]: 1.64 µM; IC50 [6]: 6.07 µM; Selectivity Index [7]: >60; IC50 [8]: 4.18 µM; IC50 [9]: 5.77 µM; IC50 [10]: 3.93 µM; IC50 [11]: 2.7 µM; inhibition [12]: Dose-dependent effect; IC50 [13]: 2.84 µM; IC50 [14]: 2.88 µM; IC50 [15]: 4.22 µM; IC50 [16]: 5.46 µM; IC50 [17]: 6.17 µM; inhibition [18]: Active; IC50 [19]: 2.57 µM
